Assay results: ChEMBL document CHEMBL4270544, “Design, synthesis and biological evaluation of a novel tubulin inhibitor 7a3 targeting the colchicine binding site” (Eur J Med Chem, 2018)
Values belong to the compound of their own block, whether it stands above or below them. The source made the active and inactive calls. The rule behind the calls is not given here.

Tests used:
SK-OV-3 [1] = experiment: Antiproliferative activity against human SKOV3 cells after 72 hrs by CCK8 assay; type: functional, cell-based; conditions: SK-OV-3, 72 h
Procedure, shortened: (§1)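 CCK-8 proliferation assay with CA-4 as positive control. IC50 is the concentration giving 50% inhibition of proliferation. Mean ± SEM from three independent experiments.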

MDA-MB-231 = experiment: Antiproliferative activity against human MDA-MB-231 cells after 72 hrs by CCK8 assay; type: functional, cell-based; conditions: MDA-MB-231, 72 h; procedure, shortened: as §1
HeLa = experiment: Antiproliferative activity against human HeLa cells after 72 hrs by CCK8 assay; type: functional, cell-based; procedure, shortened: as §1
MCF7 = experiment: Antiproliferative activity against human MCF7 cells after 72 hrs by CCK8 assay; type: functional, cell-based; conditions: MCF7, 72 h; procedure, shortened: as §1
CT26 = experiment: Antiproliferative activity against mouse CT26 cells after 72 hrs by CCK8 assay; type: functional, cell-based; conditions: CT26, 72 h; procedure, shortened: as §1
A549 = experiment: Antiproliferative activity against human A549 cells after 72 hrs by CCK8 assay; type: functional, cell-based; conditions: A549, 72 h; procedure, shortened: as §1
SK-OV-3 [2] = experiment: Antimigratory activity against human SKOV3 cells assessed as number of migrated cells at 50 nM after 24 hrs by crystal violet staining based transwell migration assay (reference value: 49.3 to 50.7); type: functional
SK-OV-3 [3] = experiment: Antimigratory activity against human SKOV3 cells assessed as wound closure at 160 nM after 24 hrs by microscopy based scratch wound assay (reference value: 79.5 +/- 2.8%); type: functional
SK-OV-3 [4] = experiment: Antimigratory activity against human SKOV3 cells assessed as number of migrated cells at 25 nM after 24 hrs by crystal violet staining based transwell migration assay (reference value: 49.3 to 50.7); type: functional
SK-OV-3 [5] = experiment: Antimigratory activity against human SKOV3 cells assessed as wound closure at 80 nM after 24 hrs by microscopy based scratch wound assay (reference value: 79.5 +/- 2.8%); type: functional
Bos taurus = organism: Bos taurus; experiment: Inhibition of bovine MAP-rich tubulin polymerization at 10 uM measured every 1 min for 30 mins relative to control
Procedure, shortened: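 Purified tubulin polymerization followed at 37 °C by absorbance at 340 nm, read every 1 min for 30 min. Test concentrations 2.5, 10 and 40 µM. CA-4 at 10 µM served as positive control and DMSO (1%, v/v) as vehicle. Polymerization is expressed relative to the vehicle group.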

SK-OV-3 [6] = experiment: Antimigratory activity against human SKOV3 cells assessed as number of migrated cells at 100 nM after 24 hrs by crystal violet staining based transwell migration assay (reference value: 49.3 to 50.7); type: functional

Structure (SMILES): COc1ccc(-c2c(-c3cc(OC)c(OC)c(OC)c3)nn(C(C)(C)C)c2N)cc1
IC50 (SK-OV-3 [1]): 40300 nM
IC50 (MDA-MB-231): 31300 nM

Structure (SMILES): COc1ccc(-c2c(-c3cc(OC)c(OC)c(OC)c3)nn(-c3ccc(F)cc3)c2N)cc1
IC50 (SK-OV-3 [1]): 28900 nM
IC50 (MDA-MB-231): 33700 nM

Structure (SMILES): COc1ccc(-n2nc(-c3cc(OC)c(OC)c(OC)c3)c(-c3ccc(OC)c(F)c3)c2N)cc1
IC50 (SK-OV-3 [1]): 14700 nM
IC50 (MDA-MB-231): 18400 nM

Structure (SMILES): COc1ccc(-c2c(-c3cc(OC)c(OC)c(OC)c3)nn(C(C)(C)C)c2N)cc1F
IC50 (SK-OV-3 [1]): 16900 nM
IC50 (MDA-MB-231): 29500 nM

Structure (SMILES): COc1ccc(-c2c(-c3cc(OC)c(OC)c(OC)c3)nn(-c3ccc(OC)cc3)c2N)cc1
IC50 (SK-OV-3 [1]): 19000 nM
IC50 (MDA-MB-231): 15900 nM

Structure (SMILES): COc1cc(-c2nn(C(C)(C)C)c(N)c2-c2ccc(SC)cc2)cc(OC)c1OC
IC50 (SK-OV-3 [1]): 24200 nM
IC50 (MDA-MB-231): 20800 nM

Structure (SMILES): COc1ccc(-c2c(-c3cc(OC)c(OC)c(OC)c3)nn(C)c2N)cc1
IC50 (SK-OV-3 [1]): 16300 nM
IC50 (MDA-MB-231): 31100 nM

Structure (SMILES): COc1ccc(-c2c(-c3cc(OC)c(OC)c(OC)c3)nn(C)c2N)cc1F
IC50 (SK-OV-3 [1]): 31800 nM
IC50 (MDA-MB-231): 36400 nM

Structure (SMILES): COc1ccc(-c2c(-c3cc(OC)c(OC)c(OC)c3)nn(-c3ccc(F)cc3)c2N)cc1F
IC50 (SK-OV-3 [1]): 33200 nM
IC50 (MDA-MB-231): 24600 nM

Structure (SMILES): COc1ccc(-n2nc(-c3cc(OC)c(OC)c(OC)c3)c(-c3ccc(SC)cc3)c2N)cc1
IC50 (SK-OV-3 [1]): 14000 nM
IC50 (MDA-MB-231): 7050 nM

Structure (SMILES): COc1ccc(/C=C\c2cc(OC)c(OC)c(OC)c2)cc1O [COMBRETASTATIN A4]
Activity (SK-OV-3 [2]): 20.7
Activity (SK-OV-3 [3]): 29.2%
IC50 (HeLa): 14.2 nM
IC50 (SK-OV-3 [1]): 5.9 nM
IC50 (MDA-MB-231): 4.5 nM
IC50 (MCF7): 39.1 nM
Activity (SK-OV-3 [4]): 26.3
Activity (SK-OV-3 [5]): 41.9%
inhibition (Bos taurus): Active
IC50 (CT26): 45.1 nM
Activity (SK-OV-3 [6]): 18.3
IC50 (A549): 94.3 nM

The remaining compounds from weak to strong by IC50 (SK-OV-3 [1]), led by results:

IC50 (SK-OV-3 [1]): 7370 nM
IC50 (MDA-MB-231): 22900 nM
Structure (SMILES): COc1cc(-c2nn(-c3ccc(F)cc3)c(N)c2-c2ccc(SC)cc2)cc(OC)c1OC

IC50 (SK-OV-3 [1]): 2830 nM
IC50 (MDA-MB-231): 1660 nM
Structure (SMILES): CCOc1ccc(-c2c(-c3cc(OC)c(OC)c(OC)c3)nn(-c3ccc(F)cc3)c2N)cc1

IC50 (SK-OV-3 [1]): 1210 nM
IC50 (MDA-MB-231): 2010 nM
Structure (SMILES): CCOc1ccc(-c2c(-c3cc(OC)c(OC)c(OC)c3)nn(-c3ccc(OC)cc3)c2N)cc1

IC50 (SK-OV-3 [1]): 1120 nM
IC50 (MDA-MB-231): 2570 nM
Structure (SMILES): CCOc1ccc(-c2c(-c3cc(OC)c(OC)c(OC)c3)nn(C(C)(C)C)c2N)cc1

IC50 (SK-OV-3 [1]): 438 nM
IC50 (MDA-MB-231): 748 nM
Structure (SMILES): COc1cc(-c2nn(C)c(N)c2-c2ccc(SC)cc2)cc(OC)c1OC

IC50 (SK-OV-3 [1]): 338 nM
IC50 (MDA-MB-231): 490 nM
Structure (SMILES): CCOc1ccc(-c2c(-c3cc(OC)c(OC)c(OC)c3)nn(C)c2N)cc1

IC50 (SK-OV-3 [1]): 155 nM
IC50 (MDA-MB-231): 307 nM
Structure (SMILES): COc1cc(-c2nn(C)cc2-c2ccc(SC)cc2)cc(OC)c1OC

IC50 (SK-OV-3 [1]): 89 nM
IC50 (MDA-MB-231): 166 nM
Structure (SMILES): COc1ccc(-c2cn(C)nc2-c2cc(OC)c(OC)c(OC)c2)cc1

IC50 (SK-OV-3 [1]): 69 nM
IC50 (MDA-MB-231): 74 nM
Structure (SMILES): COc1ccc(-c2cnn(C)c2-c2cc(OC)c(OC)c(OC)c2)cc1

IC50 (HeLa): 112 nM
IC50 (SK-OV-3 [1]): 66 nM
IC50 (MDA-MB-231): 57 nM
IC50 (MCF7): 113 nM
IC50 (CT26): 151 nM
IC50 (A549): 187 nM
Structure (SMILES): COc1ccc(-c2cnn(C)c2-c2cc(OC)c(OC)c(OC)c2)cc1F

IC50 (HeLa): 28.8 nM
IC50 (SK-OV-3 [1]): 55 nM
IC50 (MDA-MB-231): 41 nM
IC50 (MCF7): 37.2 nM
IC50 (CT26): 58.7 nM
IC50 (A549): 141 nM
Structure (SMILES): COc1ccc(-c2cn(C)nc2-c2cc(OC)c(OC)c(OC)c2)cc1F

IC50 (SK-OV-3 [1]): 52 nM
IC50 (MDA-MB-231): 41 nM
Structure (SMILES): COc1cc(-c2c(-c3ccc(SC)cc3)cnn2C)cc(OC)c1OC

IC50 (HeLa): 93.1 nM
IC50 (SK-OV-3 [1]): 43 nM
IC50 (MDA-MB-231): 72 nM
IC50 (MCF7): 39.9 nM
IC50 (CT26): 165 nM
IC50 (A549): 99 nM
Structure (SMILES): CCOc1ccc(-c2cnn(C)c2-c2cc(OC)c(OC)c(OC)c2)cc1
